Test results: ChEMBL document CHEMBL4715736, “Identification of anticancer agents based on the thieno[2,3-b]pyridine and 1H-pyrazole molecular scaffolds” (2016)

Key:
Format in all cases: functional
CCRF-CEM [1] = assay: Growth inhibition of human CCRF-CEM cells assessed as cell growth at 0.01 uM incubated for 48 hrs by sulforhodamine B assay relative to control; conditions: read-out: Activity
In short: (§1)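 NCI Developmental Therapeutics Program NCI60 panel. Compounds that were active in the 10 µM one-dose screen went on to dose–response testing. Growth at each concentration is expressed relative to untreated control (100%). GI50 (concentration giving 50% of maximal inhibition of proliferation) and TGI (concentration giving total growth inhibition) were derived from the curves.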

HCC 2998 = assay: Growth inhibition of human HCC 2998 cells assessed as cell growth at 0.01 uM incubated for 48 hrs by sulforhodamine B assay relative to control; conditions: read-out: Activity; in short: as §1
NCI-H226 = assay: Growth inhibition of human NCI-H226 cells assessed as cell growth at 0.1 uM incubated for 48 hrs by sulforhodamine B assay relative to control; conditions: read-out: Activity
Malme-3M = assay: Growth inhibition of human Malme-3M cells assessed as cell growth at 0.01 uM incubated for 48 hrs by sulforhodamine B assay relative to control; conditions: read-out: Activity
DU-145 = assay: Growth inhibition of human DU-145 cells incubated for 48 hrs by sulforhodamine B assay; conditions: for CC50: read-out: LC50 (the source's name); in short: as §1
LOX IMVI = assay: Growth inhibition of human LOX IMVI cells assessed as cell growth at 1 uM incubated for 48 hrs by sulforhodamine B assay relative to control; conditions: read-out: Activity
SF-295 = assay: Growth inhibition of human SF-295 cells assessed as cell growth at 1 uM incubated for 48 hrs by sulforhodamine B assay relative to control; conditions: read-out: Activity
HOP-62 = assay: Growth inhibition of human HOP-62 cells incubated for 48 hrs by sulforhodamine B assay
In short: (§2)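 NCI60 panel at the NCI Developmental Therapeutics Program. Only compounds active in the 10 µM screen went to dose-response testing. GI50, the concentration giving 50% of maximal inhibition of proliferation, and TGI, the concentration giving total growth inhibition, were derived from the dose-response curves.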

COLO 205 = assay: Growth inhibition of human COLO 205 cells assessed as cell growth at 1 uM incubated for 48 hrs by sulforhodamine B assay relative to control; conditions: read-out: Activity; in short: as §1
SNB-75 = assay: Growth inhibition of human SNB-75 cells assessed as cell growth at 0.01 uM incubated for 48 hrs by sulforhodamine B assay relative to control; conditions: read-out: Activity
HT-29 [2] = assay: Growth inhibition of human HT-29 cells assessed as cell growth at 0.01 uM incubated for 48 hrs by sulforhodamine B assay relative to control; conditions: read-out: Activity
U-251 = assay: Growth inhibition of human U-251 cells assessed as cell growth at 1 uM incubated for 48 hrs by sulforhodamine B assay relative to control; conditions: read-out: Activity
SK-OV-3 = assay: Growth inhibition of human SK-OV-3 cells assessed as cell growth at 0.1 uM incubated for 48 hrs by sulforhodamine B assay relative to control; conditions: read-out: Activity
SK-MEL-28 = assay: Growth inhibition of human SK-MEL-28 cells assessed as cell growth at 0.1 uM incubated for 48 hrs by sulforhodamine B assay relative to control; conditions: read-out: Activity
NCI-H522 [3] = assay: Growth inhibition of human NCI-H522 cells assessed as cell growth at 0.01 uM incubated for 48 hrs by sulforhodamine B assay relative to control; conditions: read-out: Activity
M14 = assay: Growth inhibition of human M14 cells assessed as cell growth at 0.01 uM incubated for 48 hrs by sulforhodamine B assay relative to control; conditions: read-out: Activity
SN12C = assay: Growth inhibition of human SN12C cells assessed as cell growth at 0.01 uM incubated for 48 hrs by sulforhodamine B assay relative to control; conditions: read-out: Activity
UO-31 [4] = assay: Growth inhibition of human UO-31 cells assessed as cell growth at 0.1 uM incubated for 48 hrs by sulforhodamine B assay relative to control; conditions: read-out: Activity
SR = assay: Growth inhibition of human SR cells assessed as cell growth at 1 uM incubated for 48 hrs by sulforhodamine B assay relative to control; conditions: read-out: Activity
K562 [5] = assay: Growth inhibition of human K562 cells assessed as cell growth at 0.01 uM incubated for 48 hrs by sulforhodamine B assay relative to control; conditions: read-out: Activity
RPMI-8226 = assay: Growth inhibition of human RPMI-8226 cells assessed as cell growth at 1 uM incubated for 48 hrs by sulforhodamine B assay relative to control; conditions: read-out: Activity
OVCAR-5 = assay: Growth inhibition of human OVCAR-5 cells incubated for 48 hrs by sulforhodamine B assay; conditions: for CC50: read-out: LC50 (the source's name)
In short: (§3)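 NCI DTP 60-line human tumour panel. Dose-response curves were run only for ligands active in the initial 10 µM screen. GI50 (concentration giving 50% of maximal inhibition of proliferation) and TGI (concentration giving total growth inhibition) were derived from these curves.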

OVCAR-4 = assay: Growth inhibition of human OVCAR-4 cells assessed as cell growth at 0.1 uM incubated for 48 hrs by sulforhodamine B assay relative to control; conditions: read-out: Activity
A549 = assay: Growth inhibition of human A549/ATCC cells assessed as cell growth at 1 uM incubated for 48 hrs by sulforhodamine B assay relative to control; conditions: read-out: Activity; in short: as §1
NCI-H322M = assay: Growth inhibition of human NCI-H322M cells incubated for 48 hrs by sulforhodamine B assay; conditions: for CC50: read-out: LC50 (the source's name); in short: as §2
SF-539 = assay: Growth inhibition of human SF-539 cells incubated for 48 hrs by sulforhodamine B assay; conditions: for CC50: read-out: LC50 (the source's name); in short: as §3
UO-31 [6] = assay: Growth inhibition of human UO-31 cells incubated for 48 hrs by sulforhodamine B assay; conditions: for CC50: read-out: LC50 (the source's name); in short: as §3
K562 [7] = assay: Growth inhibition of human K562 cells assessed as cell growth at 1 uM incubated for 48 hrs by sulforhodamine B assay relative to control; conditions: read-out: Activity
NCI-H522 [8] = assay: Growth inhibition of human NCI-H522 cells assessed as cell growth at 0.1 uM incubated for 48 hrs by sulforhodamine B assay relative to control; conditions: read-out: Activity
SF-268 = assay: Growth inhibition of human SF-268 cells incubated for 48 hrs by sulforhodamine B assay; in short: as §3
CCRF-CEM [9] = assay: Growth inhibition of human CCRF-CEM cells assessed as cell growth at 100 uM incubated for 48 hrs by sulforhodamine B assay relative to control; conditions: read-out: Activity; in short: as §1
HT-29 [10] = assay: Growth inhibition of human HT-29 cells assessed as cell growth at 1 uM incubated for 48 hrs by sulforhodamine B assay relative to control; conditions: read-out: Activity
RXF 393 = assay: Growth inhibition of human RXF 393 cells assessed as cell growth at 100 uM incubated for 48 hrs by sulforhodamine B assay relative to control; conditions: read-out: Activity
UACC-62 [11] = assay: Growth inhibition of human UACC-62 cells assessed as cell growth at 1 uM incubated for 48 hrs by sulforhodamine B assay relative to control; conditions: read-out: Activity
UACC-62 [12] = assay: Growth inhibition of human UACC-62 cells incubated for 48 hrs by sulforhodamine B assay; in short: as §3

SMILES: Cc1ccc(NC(=O)c2sc3nc4c(cc3c2N)C(=O)CCC4)cc1C
- growth at 0.01 µM (CCRF-CEM [1]): 94%
- growth at 0.01 µM (HCC 2998): 99%
- growth at 0.1 µM (NCI-H226): 88%
- growth at 0.01 µM (Malme-3M): 96%
- GI50 (DU-145): 0.602 µM
- TGI (DU-145): > 100 µM
- CC50 (DU-145): > 100 µM
- growth at 1 µM (LOX IMVI): 42%
- growth at 1 µM (SF-295): 17%
- GI50 (HOP-62): 0.605 µM
- LC50 (HOP-62): > 100 µM
- TGI (HOP-62): > 100 µM
- growth at 1 µM (COLO 205): -13%
- growth at 0.01 µM (SNB-75): 78%
- growth at 0.01 µM (HT-29 [2]): 106%
- growth at 1 µM (U-251): 42%
- growth at 0.1 µM (SK-OV-3): 107%
- growth at 0.1 µM (SK-MEL-28): 87%
- growth at 0.01 µM (NCI-H522 [3]): 100%
- growth at 0.01 µM (M14): 96%
- growth at 0.01 µM (SN12C): 94%
- growth at 0.1 µM (UO-31 [4]): 81%
- growth at 1 µM (SR): 25%
- growth at 0.01 µM (K562 [5]): 114%
- growth at 1 µM (RPMI-8226): 57%
- GI50 (OVCAR-5): 2.29 µM
- TGI (OVCAR-5): > 100 µM
- CC50 (OVCAR-5): > 100 µM
- growth at 0.1 µM (OVCAR-4): 82%
- growth at 1 µM (A549): 40%
- GI50 (NCI-H322M): 0.975 µM
- TGI (NCI-H322M): > 100 µM
- CC50 (NCI-H322M): > 100 µM
- GI50 (SF-539): 0.404 µM
- CC50 (SF-539): > 100 µM
- GI50 (UO-31 [6]): 0.0505 µM
- TGI (UO-31 [6]): > 100 µM
- CC50 (UO-31 [6]): > 100 µM
- growth at 1 µM (K562 [7]): 17%
- growth at 0.1 µM (NCI-H522 [8]): 82%
- GI50 (SF-268): 3.07 µM
- LC50 (concentration killing 50% of cells) (SF-268): > 100 µM
- TGI (SF-268): > 100 µM
- growth at 100 µM (CCRF-CEM [9]): 10%
- growth at 1 µM (HT-29 [10]): 14%
- growth at 100 µM (RXF 393): 14%

SMILES: CCc1cccc(C)c1NC(=O)c1sc2nc3c(cc2c1N)C(=O)CCC3
- growth at 0.01 µM (CCRF-CEM [1]): 97%
- growth at 0.01 µM (HCC 2998): 99%
- growth at 0.1 µM (NCI-H226): 94%
- growth at 0.01 µM (Malme-3M): 96%
- GI50 (DU-145): 0.454 µM
- TGI (DU-145): > 100 µM
- CC50 (DU-145): > 100 µM
- growth at 1 µM (LOX IMVI): 43%
- growth at 1 µM (SF-295): 5%
- GI50 (HOP-62): 0.679 µM
- LC50 (HOP-62): > 100 µM
- TGI (HOP-62): > 100 µM
- growth at 1 µM (COLO 205): -19%
- growth at 0.01 µM (SNB-75): 73%
- growth at 1 µM (U-251): 37%
- growth at 0.1 µM (SK-MEL-28): 91%
- growth at 0.01 µM (M14): 96%
- growth at 0.01 µM (SN12C): 97%
- growth at 0.1 µM (UO-31 [4]): 82%
- growth at 1 µM (SR): 17%
- growth at 0.01 µM (K562 [5]): 92%
- growth at 1 µM (UACC-62 [11]): 37%
- growth at 1 µM (RPMI-8226): 44%
- GI50 (OVCAR-5): 2.6 µM
- TGI (OVCAR-5): > 100 µM
- CC50 (OVCAR-5): > 100 µM
- growth at 0.1 µM (OVCAR-4): 91%
- growth at 1 µM (A549): 37%
- TGI (NCI-H322M): > 100 µM
- CC50 (NCI-H322M): > 100 µM
- GI50 (SF-539): 0.32 µM
- CC50 (SF-539): > 100 µM
- GI50 (UACC-62 [12]): 0.556 µM
- LC50 (UACC-62 [12]): > 100 µM
- TGI (UACC-62 [12]): > 100 µM
- GI50 (UO-31 [6]): 0.0982 µM
- TGI (UO-31 [6]): ≥ 100 µM
- CC50 (UO-31 [6]): > 100 µM
- growth at 1 µM (K562 [7]): 16%
- GI50 (SF-268): 3.04 µM
- LC50 (concentration killing 50% of cells) (SF-268): > 100 µM
- TGI (SF-268): > 100 µM
- growth at 100 µM (CCRF-CEM [9]): -11%
- growth at 100 µM (RXF 393): 5%
